Assay outcomes (PubChem BioAssay)
PAFAH1B3 inh: inhibitors of human PAFAH1B3. Q15102. recombinant PAFAH1B3, FP-rhodamine probe, fluorescence polarization. inhibition, % at 3.39 µM. 340,000 tested, 0.28% active. AID 492972;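 active = inhibition above the screen-wide average of all tested compounds plus 3 SD, cut at about 25% in these data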;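 also: 0% = enzyme with DMSO only and 100% = wells lacking PAFAH1B3 protein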
Target sequence (Q15102 whole entry, looked up): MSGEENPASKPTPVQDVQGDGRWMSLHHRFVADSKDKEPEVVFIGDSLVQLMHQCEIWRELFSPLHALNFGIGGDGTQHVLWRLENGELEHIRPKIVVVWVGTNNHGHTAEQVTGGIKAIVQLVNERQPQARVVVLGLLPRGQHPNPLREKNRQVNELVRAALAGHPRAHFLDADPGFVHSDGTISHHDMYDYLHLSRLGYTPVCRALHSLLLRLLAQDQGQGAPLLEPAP
PAFAH1B2 FP inh: inhibitors of human PAFAH1B2; recombinant PAFAH1B2, FP-rhodamine activity probe, fluorescence polarization; inhibition, % at 3.39 µM; 340,000 tested, 1.2% active; AID 492953;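 active = inhibition above the mean of all tested compounds plus 3 SD, cut at about 24% in these data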;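 also: 0% = enzyme with DMSO and 100% = wells lacking PAFAH1B2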
Target sequence (P68402 whole entry, looked up): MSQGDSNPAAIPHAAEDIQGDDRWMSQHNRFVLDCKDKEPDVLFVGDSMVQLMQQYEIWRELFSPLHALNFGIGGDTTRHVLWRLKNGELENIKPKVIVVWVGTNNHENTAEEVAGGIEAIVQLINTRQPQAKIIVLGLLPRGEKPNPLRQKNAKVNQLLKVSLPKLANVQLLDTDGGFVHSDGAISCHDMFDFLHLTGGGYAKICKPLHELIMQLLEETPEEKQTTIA
pPAFAH FP inh: inhibitors of human plasma PAF acetylhydrolase (pPAFAH) | Q13093 | recombinant pPAFAH, FP-rhodamine probe fluorescence polarization | inhibition, % at 3.39 µM | 330,000 tested, 1.5% active | AID 463082;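 active = inhibition above the mean inhibition across the screen plus 3 SD, cut at about 25% in these data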;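 also: inhibitors block binding of the rhodamine activity-based probe so polarization drops; 0% = enzyme with DMSO and 100% = wells lacking pPAFAH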
PAFAH2 inh: inhibitors of human PAFAH2; inhibition, % at 3.39 µM; 340,000 tested, 0.99% active; Q99487; recombinant PAFAH2, FP-rhodamine activity probe, fluorescence polarization;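 active = inhibition above the mean over all tested compounds plus 3 SD, cut at about 30% in these data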;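 also: inhibitors block probe labeling of enzyme so polarization drops; 0% = enzyme with DMSO and 100% = wells lacking PAFAH2 protein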
VIM-2 inhibitor: blocks Pseudomonas aeruginosa VIM-2 metallo-beta-lactamase | purified VIM-2, nitrocefin hydrolysis, epi-absorbance fluorescence | inhibition, % at 5.6 µM | 290,000 tested, 0.89% active;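 active = inhibition above the mean of all tested compounds plus 3 SD, cutoff set per screening run, cut at about 7.5% in these data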;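 also: red hydrolysis product quenches plate fluorescence so inhibitors raise well fluorescence; 0% = enzyme with DMSO and 100% = DMSO without enzyme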
IMP-1 inhibitor: blocks Pseudomonas aeruginosa IMP-1 metallo-beta-lactamase; inhibition, % at 5.6 µM; purified IMP-1, nitrocefin hydrolysis, epi-absorbance fluorescence; AID 1556; 290,000 tested, 0.45% active;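 active = inhibition above the mean plus 3 SD of all compounds in the same screening run, cut at about 4.5% in these data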;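 also: 0% = IMP-1 with DMSO and 100% = DMSO wells lacking enzyme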
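System: Purified IMP-1 | Read-out basis: Percent enzyme inhibition | Controls: IMP-1 with DMSO as 0%, enzyme-free DMSO as 100% | Replicates: One well per compound | Doses: 5.6 µM nominal single concentration | Detection: Epi-absorbance fluorescence, 480 nm excitation, 530 nm emission | Incubation: 25 °C, 15 min preincubation, 25 min reaction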
PAFAH2 FP conf: PAFAH2 (human) inhibition, confirmed; shares compounds with PAFAH2 inh; recombinant PAFAH2, FP-rhodamine activity probe, fluorescence polarization; inhibition, % at 3.39 µM; 2,300 tested, 65% active;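 active = mean inhibition over three repeats above a set limit taken from the earlier primary screen, cut at about 30% in these data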;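 also: inhibitor blocks binding of rhodamine activity probe so polarization falls; 0% = enzyme with DMSO and 100% = wells lacking PAFAH2 protein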
Active calls of the source: *; · = no result shown. Most compounds without a hit are left out; they make up all but 3.6% or so of the library.

SMILES | PAFAH1B3 inh | PAFAH1B2 FP inh | pPAFAH FP inh | PAFAH2 inh | VIM-2 inhibitor | IMP-1 inhibitor | PAFAH2 FP conf
CCCOc1ccc2c3c(c(=O)oc2c1OCCC)CCCC3 | -7 | 0 | 5 | 35* | -1 | -2 | 19
O=C(O)CCCN1C(=O)/C(=C/c2ccc(-c3nc4ccccc4s3)o2)SC1=S | 6 | 15 | 19 | 50* | -1 | 1 | 51*
CC1CCN(C(=O)COC(=O)c2ccc(N3CCCC3=O)cc2)CC1 | 10 | 7 | 2 | 37* | · | · | 30*
Cc1cc(OCC(=O)NCCCN(C)C)cc(C)c1Br | 2 | -1 | 2 | -5 | -3 | -3 | ·
Cc1nn(C2CCS(=O)(=O)C2)c(Cl)c1/C=C/C(=O)OCC(=O)Nc1ccc2c(c1)OCO2 (configuration not stated) | 9 | 3 | 2 | 83* | -4 | -3 | 80*
COc1cc2nc(CN3CCN(S(=O)(=O)c4ccc(Cl)cc4)CC3)[nH]c(=O)c2cc1OC | 10 | 6 | 1 | 6 | -4 | -2 | ·
O=C(COC(=O)/C=C/c1cccc(Br)c1)NC1CCCCC1 | -2 | 1 | 6 | 23 | · | · | ·
CCCCC(CC)CNC(=O)CCS(=O)(=O)c1cccc2nsnc12 (configuration not stated) | 2 | 23 | 3 | 7 | -3 | -2 | ·
CCN(CC)S(=O)(=O)c1ccc(/C=C/C(=O)OCC(=O)Nc2cccc3ccccc23)cc1 | -7 | -1 | 21 | 53* | -3 | -2 | 62*
O=c1oc(-c2cccs2)nc2c1cnn2-c1ccccc1 | 0 | 3 | 18 | 66* | -1 | -2 | 54*
C=CCn1c(O)c(N=O)c2cc(C)ccc21 | -9 | -5 | -4 | -15 | -1 | -2 | ·
COc1ccc(NS(=O)(=O)c2ccc3oc(SC(C)C(N)=O)nc3c2)cc1 (configuration not stated) | 4 | 6 | 21 | 4 | -4 | -1 | ·
COc1cc(/C=C/C(=O)OCC(=O)Nc2ccc3c(c2)OCO3)ccc1O | 3 | -1 | 5 | 82* | · | · | 74*
COC(=O)c1sccc1-c1ccc(/C=N/OC(=O)c2cccs2)o1 | 3 | 3 | -2 | 50* | -3 | -3 | 26
Cc1ccc(NS(=O)(=O)c2ccc(CCC(=O)NC3CC3)cc2)cc1 | 10 | 11 | 20 | -4 | -6 | -4 | ·
Cc1cc(C(=O)COC(=O)c2cccnc2Cl)c(C)n1C | 4 | 1 | 4 | 5 | · | · | ·
O=C(O)CCC(=O)Nc1ccc(C(=O)OCC(=O)c2ccc(Cl)cc2Cl)cc1 | 0 | 8 | -7 | 62* | -3 | 0 | 51*
O=C(COC(=O)/C=C/c1ccc(S(=O)(=O)N2CCOCC2)cc1)NC1CCCCCCC1 | -3 | -1 | 7 | 53* | 2 | 2 | 32*
CCCCC(=O)c1c(O)c2ccccc2oc1=O | 6 | -1 | 11 | 1 | -3 | -2 | ·
O=C(Nc1ccccc1Cl)Oc1ccc(Cl)cc1Cl | 6 | 1 | 2 | -2 | 1 | -2 | ·
O=C(COC(=O)/C=C/c1ccc(S(=O)(=O)N2CCOCC2)cc1)Nc1ccc(F)c(F)c1F | 3 | 4 | 5 | 33* | · | · | 34*
O=C(COC(=O)/C=C/c1cccs1)Nc1ccc(Cl)cc1F | -1 | 4 | 5 | 52* | · | · | 58*
Cc1nc2ccccc2n1CCOc1ccc(F)cc1 | 5 | -2 | · | 0 | -2 | -3 | ·
CSc1ccccc1NC(=O)COC(=O)/C=C/c1ccco1 | -12 | 4 | 6 | 63* | · | · | 44*
O=C(COC(=O)c1ccc(Br)cc1)NCc1ccccc1 | 8 | 1 | 11 | 31* | 0 | -3 | 25
CCCCCCCNC(=O)C1(CC2CC(c3ccc(Cl)cc3)=NO2)CCN(C(=O)CCCCCBr)CC1 (configuration not stated) | 12 | 1 | 13 | 6 | -2 | -7 | ·
COc1cccc(CNC(=O)CN2CCC(c3nc4ccc(C)cc4[nH]3)CC2)c1 | 8 | -5 | 4 | 2 | -3 | -5 | ·
NC(=O)COc1c(-c2ccc(Br)o2)oc2ccccc2c1=O | 1 | -2 | 2 | 31* | 5 | -1 | 4
Cc1cc(C)n2cc(CSCc3ccccc3)nc2n1 | -4 | 5 | 5 | 7 | 2 | -3 | ·
